Values after ≈ are worked out from the molar mass of the structure shown.
Tests used:
Type in all cases: functional
Pseudomonas aeruginosa [1] = assay: Siderophore activity determined using growth promoting assay in ATCC 27853 strain of Pseudomonas aeruginosa under iron limited conditions
Procedure, shortened: (§1)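 Growth promotion under iron limitation. Overnight Nutrient Agar cultures suspended in medium VA to 1 McFarland, then 1.5 mL mixed into 99 mL Al2O3-treated Hall-Ratledge agar (pH 6.8) with trace elements and EDDHA. 5 µL of 2 mM compound applied on 6 mm paper disks. Growth zone around disks measured after 18-20 h at 37 °C.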

Pseudomonas aeruginosa [2] = assay: Siderophore activity determined using growth promoting assay in K799/WT strain of Pseudomonas aeruginosa under iron limited conditions; procedure, shortened: as §1
Pseudomonas aeruginosa [3] = assay: Siderophore activity determined using growth promoting assay in ATCC 9027 strain of Pseudomonas aeruginosa under iron limited conditions; procedure, shortened: as §1
Pseudomonas aeruginosa [4] = assay: (§2) Siderophore activity determined using growth promoting assay in NCTC-10662 strain of Pseudomonas aeruginosa under iron limited conditions; parameters: unit not given beside the values; procedure, shortened: as §1
Pseudomonas aeruginosa [5] = assay: Siderophore activity determined using growth promoting assay in SG137 strain of Pseudomonas aeruginosa under iron limited conditions; procedure, shortened: as §1
Escherichia coli [6] = assay: Siderophore activity determined using growth promoting assay in ATCC 25922 strain of Escherichia coli under iron limited conditions; procedure, shortened: as §1
[7] = tested on: Stenotrophomonas maltophilia; assay: In vitro antibacterial activity against GN 12873 strain of Stenotrophomonas maltophilia
Procedure, shortened: (§3)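 MIC by microbroth dilution in Mueller-Hinton broth following NCCLS guidelines.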

Pseudomonas aeruginosa [8] = assay: In vitro antibacterial activity against ATCC 27853 strain of Pseudomonas aeruginosa; procedure, shortened: as §3
Escherichia coli [9] = assay: Influence of siderophore receptor on antibacterial activity in Escherichia coli (H1876) using agar diffusion assay
Procedure, shortened: (§4)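 Agar diffusion in Nutrient Agar with E. coli K-12 mutants altered in catecholate siderophore receptors Cir, Fiu and FepA. 50 µL of a 0.2 mM compound solution filled into 9 mm agar wells, with clavulanic acid 10 µg/mL added to block the penicillinase selection marker. Inhibition zone diameters (mm) read after overnight incubation at 37 °C.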

Serratia marcescens = assay: In vitro antibacterial activity against SG 621 strain of Serratia marcescens; procedure, shortened: as §3
Escherichia coli [10] = assay: Influence of siderophore receptor on antibacterial activity in Escherichia coli (1875) using agar diffusion assay; procedure, shortened: as §4
Escherichia coli [11] = assay: Influence of siderophore receptor on antibacterial activity in Escherichia coli (H873) using agar diffusion assay; procedure, shortened: as §4
Pseudomonas aeruginosa [12] = assay: In vitro antibacterial activity against SG 137 strain of Pseudomonas aeruginosa; procedure, shortened: as §3
Klebsiella pneumoniae = assay: In vitro antibacterial activity against ATCC 100331 strain of Klebsiella pneumoniae; procedure, shortened: as §3
Escherichia coli [13] = assay: Influence of siderophore receptor on antibacterial activity in Escherichia coli (H1877) using agar diffusion assay; procedure, shortened: as §4
Escherichia coli [14] = assay: In vitro antibacterial activity against ATCC 25922 strain of Escherichia coli; procedure, shortened: as §3
Staphylococcus aureus = assay: In vitro antibacterial activity against SG 511 strain of Staphylococcus aureus; procedure, shortened: as §3
Escherichia coli [15] = assay: Influence of siderophore receptor on antibacterial activity in Escherichia coli (H1443) using agar diffusion assay; procedure, shortened: as §4
Pseudomonas aeruginosa [16] = assay: as §2; procedure, shortened: as §1

| SMILES | Activity (Pseudomonas aeruginosa [1]) | Activity (Pseudomonas aeruginosa [2]) | Activity (Pseudomonas aeruginosa [3]) | Activity (Pseudomonas aeruginosa [4]) | Activity (Pseudomonas aeruginosa [5]) | Activity (Escherichia coli [6]) | other results |
| --- | --- | --- | --- | --- | --- | --- | --- |
| CC(=O)Oc1ccc(C(=O)NCCCCN(CC(=O)O)C(=O)c2ccc(OC(C)=O)c(OC(C)=O)c2)cc1OC(C)=O | 25 | 20 | 19 | 14 | 10 | 21 |  |
| COC(=O)Oc1cc(Cl)cc(C(=O)N(C)CCCN(CC(=O)O)C(=O)c2cc(Cl)cc(OC(=O)OC)c2OC(=O)OC)c1OC(=O)OC | 25 | 25 | 24 | 25 | 26 | 30 |  |
| COC(=O)Oc1cccc2c(=O)n(CCC(=O)Nc3cc(NC(=O)CCn4c(=O)oc5c(OC(=O)OC)cccc5c4=O)cc(C(=O)O)c3)c(=O)oc12 | 18 |  | 20 | 20 | 23 | 20 |  |
| CC(=O)Oc1cccc(C(=O)N(C)CCCN(CC(=O)O)C(=O)c2cccc(OC(C)=O)c2OC(C)=O)c1OC(C)=O | 19 | 22 | 18 | 23 | 15 | 20 |  |
| COC(=O)Oc1cc(Cl)c(Cl)c(C(=O)N(C)CCCN(CC(=O)O)C(=O)c2c(Cl)c(Cl)cc(OC(=O)OC)c2OC(=O)OC)c1OC(=O)OC | 25 | 25 | 25 | 30 | 30 | 30 |  |
| CC(=O)Oc1cccc(C(=O)NCCCCN(Cc2ccc(OCC(=O)O)cc2)C(=O)c2cccc(OC(C)=O)c2OC(C)=O)c1OC(C)=O | 22 | 12 | 25 | 23 | 19 | 27 |  |
| CC(=O)N(O)CCCCCNC(=O)CCC(=O)N(O)CCCCCNC(=O)CCC(=O)N(O)CCCCCN [DEFEROXAMINE] | 35 | 36 | 35 | 30 | 30 | 38 |  |
| COC(=O)Oc1cc(Br)cc(C(=O)N(C)CCCN(CC(=O)O)C(=O)c2cc(Br)cc(OC(=O)OC)c2OC(=O)OC)c1OC(=O)OC | 22 | 27 | 20 | 27 | 25 | 32 |  |
| COC(=O)Oc1cccc(C(=O)N(C)CCCN(CC(=O)O)C(=O)c2cccc(OC(=O)OC)c2OC(=O)OC)c1OC(=O)OC | 15 | 25 | 13 | 18 | 9 | 20 |  |
| COC(=O)Oc1cccc2c(=O)n(-c3cc(C(=O)O)cc(-n4c(=O)oc5c(OC(=O)OC)cccc5c4=O)c3)c(=O)oc12 | 15 |  | 20 | 18 | 25 | 20 |  |
| COC(=O)Oc1cccc(C(=O)N(CCCn2c(=O)oc3c(OC(=O)OC)cccc3c2=O)C(C)C(=O)NC(C(=O)NC2C(=O)N3C2SC(C)(C)C3C(=O)O)c2ccccc2)c1OC(=O)OC (configuration not stated) |  |  |  |  |  |  | MIC [7]: 0.4 µg/mL (≈ 0.421 µM); MIC (Pseudomonas aeruginosa [8]): 3.12 µg/mL (≈ 3.28 µM); Zone of inhibition (Escherichia coli [9]): 11.5 mm; MIC (Serratia marcescens): 0.2 µg/mL (≈ 0.211 µM); Zone of inhibition (Escherichia coli [10]): 22 mm; Zone of inhibition (Escherichia coli [11]): 25 mm; MIC (Pseudomonas aeruginosa [12]): 0.1 µg/mL (≈ 0.105 µM); MIC (Klebsiella pneumoniae): < 0.05 µg/mL; Zone of inhibition (Escherichia coli [13]): 22.5 mm; MIC (Escherichia coli [14]): 0.4 µg/mL (≈ 0.421 µM); MIC (Staphylococcus aureus): 1.56 µg/mL (≈ 1.64 µM); Zone of inhibition (Escherichia coli [15]): 24.5 mm |
| CC(=O)Oc1cccc(C(=O)NCCCCCN(CC(=O)O)C(=O)c2cccc(OC(C)=O)c2OC(C)=O)c1OC(C)=O | 30 | 25 | 20 | 30 | 28 | 27 |  |
| CC(=O)Oc1cccc(C(=O)NCCCCN(Cc2ccccc2OCC(=O)O)C(=O)c2cccc(OC(C)=O)c2OC(C)=O)c1OC(C)=O | 18 | 25 | 26 | 27 |  | 26 |  |
| CC(=O)Oc1cccc(C(=O)NCCCCN(CC(=O)O)C(=O)c2cccc(OC(C)=O)c2OC(C)=O)c1OC(C)=O | 20 | 25 | 20 |  | 26 | 28 | Activity (Pseudomonas aeruginosa [16]): 25 |
| CC(=O)Oc1cccc(C(=O)Nc2cc(NC(=O)c3cccc(OC(C)=O)c3OC(C)=O)cc(C(=O)O)c2)c1OC(C)=O | 0 |  | 10 | 17 | 20 | 27 |  |

— ChEMBL document CHEMBL1135500, “Highly antibacterial active aminoacyl penicillin conjugates with acylated bis-catecholate siderophores based on secondary diamino acids and related compounds” (2002)
